Our source for the IC50 and Activity values is ChEMBL document CHEMBL1143074, “Symplocamide A, a potent cytotoxin and chymotrypsin inhibitor from the marine Cyanobacterium Symploca sp” (J Nat Prod, 2008).

Activity calls are given as the source filed them. No cut-off for these calls is given here.

Test [1] can be described thus: Inhibition of trypsin. Put shortly:
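Trypsin (0.0023 mg/mL final, 2.75 BAEE U) was added to 0.45 mM BAEE in 64 mM NaH2PO4 pH 7.6 at 25 °C. Compound was premixed with substrate from a 1:2 EtOH dilution series (final 4.5 × 10-4 to 6.8 × 10^-6 M), against an EtOH blank. N-benzoyl-L-arginine formation was read at 253 nm for 5 min, and the 0.5–2 min interval was analyzed.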

A short description of test [2]: Inhibition of trypsin at 10 uM.
The nature of test [3]: Inhibition of chymotrypsin at 10 uM.
The nature of test [4]: Inhibition of chymotrypsin. An outline of the steps:
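Spectrophotometric assay: 0.0025 mg/mL chymotrypsin (0.0086 U) with 0.53 mM BTEE in 38 mM Tris-HCl pH 7.8, 53 mM CaCl2, 0.5 mM HCl and 32% MeOH at 25 °C. Inhibitor (from MeOH dilutions, final 6.25 × 10-5 to 7.5 × 10^-9 M) was equilibrated with substrate before enzyme addition. Absorbance at 256 nm was followed for 5 min, and the 0.5–1.5 min interval was analyzed.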

As to `CC(C)C[C@@H](NC(=O)[C@H](O)COS(=O)(=O)O)C(=O)N[C@@H]1C(=O)N[C@@H](CCCNC(=N)N)C(=O)N[C@H]2CC[C@@H](O)N(C2=O)[C@@H](CC(C)C)C(=O)N(C)[C@@H](Cc2ccc(O)cc2)C(=O)N[C@@H](C(C)C)C(=O)O[C@@H]1C`, the midpoint of inhibition in test [1], the IC50, lay at 0.0096 µM.
For the compound `CC(C)[C@H](NC(=O)[C@@H](C)NC(=O)[C@H](CCCc1ccc(O)cc1)NC(=O)[C@H](O)CO)C(=O)N[C@@H]1C(=O)N[C@@H](CCc2ccc(O)cc2)C(=O)N[C@H]2CC[C@@H](O)N(C2=O)[C@@H]([C@@H](C)O)C(=O)N(C)[C@@H](Cc2ccc(O)c(Br)c2)C(=O)N[C@@H](C(C)C)C(=O)O[C@@H]1C`, the result in test [2] and in test [3] was inactive.
Turning to `CCC(=O)N[C@@H](CCC(N)=O)C(=O)N1CC(C)[C@@H]2OC(=O)[C@H]([C@@H](C)CC)NC(=O)[C@H](Cc3ccc(O)cc3)N(C)C(=O)[C@H]([C@@H](C)CC)N3C(=O)[C@H](CC[C@H]3O)NC(=O)[C@H](CC(C)C)NC(=O)[C@H]21` (stereo partly drawn), the result in test [2] and in test [3] was inactive.
Consider `CCCC(=O)N[C@@H](CC(C)C)C(=O)N[C@@H](CCC(=O)O)C(=O)N[C@@H]1C(=O)N[C@@H](Cc2ccc(O)cc2)C(=O)N[C@H]2CC[C@@H](O)N(C2=O)[C@@H](C(C)C)C(=O)N(C)[C@@H](Cc2ccccc2)C(=O)N[C@@H]([C@@H](C)CC)C(=O)O[C@@H]1C`, for which the outcome in test [2] and in test [3] was inactive.
For the compound `CCCC(=O)N[C@@H](Cc1ccccc1)C(=O)N[C@@H](CCC(=O)O)C(=O)N[C@@H]1C(=O)N[C@@H](CCC(=O)O)C(=O)N[C@H]2CC[C@@H](O)N(C2=O)[C@@H](C(C)C)C(=O)N(C)[C@@H](Cc2ccccc2)C(=O)N[C@@H]([C@@H](C)CC)C(=O)O[C@@H]1C`, the result in test [2] and in test [3] was inactive.
Regarding `CC[C@H](C)[C@@H]1NC(=O)[C@H](Cc2ccc(OC)cc2)N(C)C(=O)[C@H]([C@@H](C)O)N2C(=O)[C@H](CC[C@H]2O)NC(=O)[C@H](CC(C)C)NC(=O)[C@@H](NC(=O)[C@H](CCC(N)=O)NC(=O)[C@@H]2CCC(=O)N2)[C@@H](C)OC1=O`, the result in test [2] and in test [3] was inactive.
Consider `CC[C@H](C)[C@@H]1NC(=O)[C@H](Cc2ccc(O)cc2)N(C)C(=O)[C@H]([C@@H](C)CC)N2C(=O)C(CCC2O)NC(=O)[C@H](CC(C)C)NC(=O)[C@@H]2C(OC1=O)C(C)CN2C(=O)[C@H](CCC(N)=O)NC(C)=O` (stereo in doubt; form 2), for which the result in test [2] and in test [3] was inactive.
For the compound `CC[C@H](C)[C@@H]1NC(=O)[C@H](Cc2ccccc2)N(C)C(=O)[C@H]([C@@H](C)CC)N2C(=O)[C@H](CC[C@H]2O)NC(=O)[C@H](CCCNC(=N)N)NC(=O)[C@@H](NC(=O)[C@H](O)COS(=O)(=O)O)[C@@H](C)OC1=O` [CYANOPEPTOLIN S], in test [1], inhibition was half-maximal at 0.24 µM (IC50).
`CC(C)[C@@H]1NC(=O)[C@H](Cc2ccc(O)cc2)N(C)C(=O)[C@H](Cc2ccccc2)N2C(=O)[C@H](CC[C@H]2O)NC(=O)[C@H](CCCNC(=N)N)NC(=O)[C@@H](NC(=O)[C@@H](O)COS(=O)(=O)O)[C@@H](C)OC1=O` [MICROPEPTIN 90]: half-maximal inhibition in test [1] (IC50) was put at 2.08 µM. Also, in test [3], the result was inactive.
Taken in the same sequence, the figures for `CCCCCCCC(=O)N[C@@H](CCC(=O)O)C(=O)N[C@@H]1C(=O)N[C@@H](CCCCN)C(=O)N[C@H]2CC[C@@H](O)N(C2=O)[C@@H](CC(C)C)C(=O)N(C)[C@@H](Cc2ccc(O)cc2)C(=O)N[C@@H](C(C)C)C(=O)O[C@@H]1C` [MICROPEPTIN A] were 0.07 µM and “inactive”.
Taken in the same sequence, the figures for `CCCCCC(=O)N[C@@H](CCC(=O)O)C(=O)N[C@@H]1C(=O)N[C@@H](CCCNC(=N)N)C(=O)N[C@H]2CC[C@@H](O)N(C2=O)[C@@H](CC(C)C)C(=O)N(C)[C@@H](Cc2ccc(O)cc2)C(=O)N[C@@H](C(C)C)C(=O)O[C@@H]1C` [MICROPEPTIN B] were 0.26 µM and “inactive”.
On the same counts, the results for `CC[C@H](C)[C@@H]1NC(=O)[C@H](Cc2ccc(O)cc2)N(C)C(=O)[C@H](Cc2ccccc2)N2C(=O)[C@H](CC[C@H]2O)NC(=O)[C@H](CCCNC(=N)N)NC(=O)[C@@H](NC(=O)[C@H](CC(=O)O)NC(C)=O)[C@@H](C)OC1=O` [MICROPEPTIN E1964] are 4.36 µM and “inactive”.
As to `CCCC(=O)N[C@@H](CC(=O)O)C(=O)N[C@@H]1C(=O)N[C@@H](CCCNC(=N)N)C(=O)N[C@H]2CC[C@@H](O)N(C2=O)[C@@H](Cc2ccccc2)C(=O)N(C)[C@@H](Cc2ccc(O)cc2)C(=O)N[C@@H]([C@@H](C)CC)C(=O)O[C@@H]1C` [MICROPEPTIN EI992], in test [1], the IC50 – broadly, the point on the concentration scale where inhibition reaches its midpoint – was found to be 3.83 µM. For the same compound, the result in test [3] was inactive.
Consider `CCCCCC(=O)N[C@@H](CC(=O)O)C(=O)N[C@@H]1C(=O)N[C@@H](CCCCN)C(=O)N[C@H]2CC[C@@H](O)N(C2=O)[C@@H]([C@@H](C)CC)C(=O)N(C)[C@@H](Cc2ccc(O)cc2)C(=O)N[C@@H](C(C)C)C(=O)O[C@@H]1C` [MICROPEPTIN SD944], for which the IC50 in test [1] came out at 8.47 µM. Moreover, the result in test [3] was inactive.
`CCCCCC(=O)N[C@@H](CC(=O)O)C(=O)N[C@@H]1C(=O)N[C@@H](CCCNC(=N)N)C(=O)N[C@H]2CC[C@@H](O)N(C2=O)[C@@H]([C@@H](C)CC)C(=O)N(C)[C@@H](CC(=O)c2ccccc2N)C(=O)N[C@@H](C(C)C)C(=O)O[C@@H]1C` [MICROPEPTIN SD999] yielded an IC50 in test [1] of 4 µM. In addition, in test [3], the outcome was inactive.
On the same counts, the results for `CCCCCC(=O)N[C@@H](CC(=O)O)C(=O)N[C@@H]1C(=O)N[C@@H](CCCNC(=N)N)C(=O)N[C@H]2CC[C@@H](O)N(C2=O)[C@@H]([C@@H](C)CC)C(=O)N(C)[C@@H](Cc2c[nH]c3ccccc23)C(=O)N[C@@H](C(C)C)C(=O)O[C@@H]1C` [MICROPEPTIN SF995] are 0.2 µM and “inactive”.
Taken in the same sequence, the figures for `CCCCCC(=O)N[C@@H](CCC(=O)O)C(=O)N[C@@H]1C(=O)N[C@@H](CCCCN)C(=O)N[C@H]2CC[C@@H](O)N(C2=O)[C@@H](Cc2ccccc2)C(=O)N(C)[C@@H](Cc2c[nH]c3ccccc23)C(=O)N[C@@H](C(C)C)C(=O)O[C@@H]1C` [MICROPEPTIN T2] were 0.1 µM and “inactive”.
Take `CC(=O)N[C@@H](CCC(N)=O)C(=O)N[C@@H]1C(=O)N[C@@H](CC(C)C)C(=O)N[C@H]2CC[C@@H](O)N(C2=O)[C@@H](Cc2ccccc2)C(=O)N(C)[C@@H](Cc2ccc(O)cc2)C(=O)N[C@@H](C(C)C)C(=O)O[C@@H]1C` [NOSTOPEPTIN BN920]: the IC50 in test [4] turned out to be 0.11 µM. Moreover, in test [2], the outcome was inactive.
`CC[C@H](C)[C@@H]1NC(=O)[C@H](Cc2ccc(O)cc2)N(C)C(=O)[C@H](CC(C)C)N2C(=O)[C@H](CC[C@H]2O)NC(=O)[C@H](CC(C)C)NC(=O)[C@@H]2[C@@H](OC1=O)C(C)CN2C(=O)[C@H](CCC(N)=O)NC(C)=O` (stereo partly drawn) [NOSTOPEPTIN E]: inhibition in test [4] was half-maximal at 3.6 µM (IC50). The outcome in test [2] was inactive.
On the same counts, the results for `CC[C@H](C)[C@@H]1NC(=O)[C@H](Cc2ccc(O)cc2)N(C)C(=O)[C@H](CC(C)C)N2C(=O)[C@H](CC[C@H]2OC)NC(=O)[C@H](CC(C)C)NC(=O)[C@@H]2[C@@H](OC1=O)C(C)CN2C(=O)[C@H](CCC(N)=O)NC(C)=O` (stereo partly drawn) [NOSTOPEPTIN F] are 3.8 µM and “inactive”.
Taken in the same sequence, the figures for `CC[C@H](C)[C@@H]1NC(=O)[C@H](Cc2ccc(OC)cc2)N(C)C(=O)[C@H](CC(C)C)N2C(=O)[C@H](CC[C@H]2O)NC(=O)[C@H](CC(C)C)NC(=O)[C@@H]2[C@@H](OC1=O)C(C)CN2C(=O)[C@H](CCC(N)=O)NC(C)=O` (stereo partly drawn) [NOSTOPEPTIN I] were 3.5 µM and “inactive”.
On the same counts, the results for `CC[C@H](C)[C@@H]1NC(=O)[C@H](Cc2ccc(OC)cc2)N(C)C(=O)[C@H](CC(C)C)N2C(=O)[C@H](CC[C@H]2OC)NC(=O)[C@H](CC(C)C)NC(=O)[C@@H]2[C@@H](OC1=O)C(C)CN2C(=O)[C@H](CCC(N)=O)NC(C)=O` (stereo partly drawn) [NOSTOPEPTIN J] are 3.2 µM and “inactive”.
`CC[C@@H](C)[C@@H]1NC(=O)[C@H](Cc2ccc(OC)cc2)N(C)C(=O)[C@H]([C@@H](C)CC)N2C(=O)[C@H](CC[C@H]2O)NC(=O)[C@H](CCc2ccc(O)cc2)NC(=O)[C@@H](NC(=O)[C@H](CCc2ccc(O)cc2)NC(=O)[C@@H](COS(=O)(=O)O)OC)[C@@H](C)OC1=O` [OSCILLAPEPTIN A] showed an IC50 in test [4] of 1.89 µM. Besides, the outcome in test [2] was inactive.
Regarding `CC[C@H](C)[C@@H]1NC(=O)[C@H](Cc2ccc(OC)cc2)N(C)C(=O)[C@H]([C@@H](C)O)N2C(=O)[C@H](CC[C@H]2O)NC(=O)[C@H](CC(C)C)NC(=O)[C@@H](NC(=O)[C@H](CCC(N)=O)NC(=O)[C@@H](NC(=O)[C@@H](O)CO)C(C)C)[C@@H](C)OC1=O` [PLANKTOPEPTIN BL1061], the IC50 in test [4] is 2.1 µM. Moreover, in test [2], the result was inactive.
With `CC[C@H](C)[C@@H]1NC(=O)[C@H](Cc2ccc(OC)cc2)N(C)C(=O)[C@H]([C@@H](C)O)N2C(=O)[C@H](CC[C@H]2O)NC(=O)[C@H](CC(C)C)NC(=O)[C@@H](NC(=O)[C@H](CCC(N)=O)NC(=O)[C@H](CCc2ccc(O)cc2)NC(=O)[C@@H](O)CO)[C@@H](C)OC1=O` [PLANKTOPEPTIN BL1125], half-maximal inhibition in test [4] (IC50) required 0.8 µM. In test [2], the result was inactive.
